Calls of active or inactive are those of the source. The calls are words filed in the database; no cut-off is given here.
Tests used:
[1] = Ratio of EC50 for antibacterial activity against Escherichia coli K-12 BW25113 to EC50 for Staphylococcus aureus SH1000; type: functional
Staphylococcus aureus [2] = experiment: Potentiation of ciprofloxacin-induced antibacterial activity against methicillin resistant Staphylococcus aureus USA300 JE2 assessed as fold reduction in ciprofloxacin EC50 incubated for 18 hrs in presence of 0.5 times MIC ciprofloxacin by broth microdilution method relative to ciprofloxacin; type: functional
Escherichia coli = experiment: Inhibition of Escherichia coli DNA topoisomerase IV using supercoiled pQE80L as substrate at 12.5 uM incubated for 30 mins by ethidium bromide staining-based agarose gel electrophoresis method
[3] = test system: Staphylococcus aureus subsp. aureus USA300; details: JE2, 66 uM
[4] = test system: Staphylococcus aureus subsp. aureus USA300; experiment: Inhibition of AddAB in Staphylococcus aureus USA300 JE2 transformed with pCN34 PrecA-gfp reporter plasmid assessed as decrease in cell number at 66 uM measured at 15 mins interval for 17 hrs by GFP reporter gene assay
How it was run: (§1)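 S. aureus JE2 carrying a recA-promoter GFP reporter. […] Cell number was read as OD600 and SOS activation as GFP fluorescence, then normalized as fluorescence per cell. Mean ± SEM, n = 3 biological replicates.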

[5] = biological target: T1, DNA gyrase (Escherichia coli) (UniProt P0AES6+P0AES4); experiment: Inhibition of Escherichia coli DNA gyrase (A2B2 tetramer) assessed as Fraction supercoiled at 12.5 uM using relaxed pBR322 as substrate preincubated for 30 mins followed by enzyme addition by SYBR staining-based agarose gel electrophoresis method; type: protein-complex assay
How it was run: (§2)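 Supercoiling of relaxed pBR322 by DNA gyrase, with products (relaxed, […], supercoiled) resolved by agarose gel electrophoresis. Supercoiled fraction quantified by densitometry. Mean ± SEM of 3 technical replicates.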

[6] = biological target: T1, DNA gyrase (Escherichia coli); experiment: Inhibition of Escherichia coli DNA gyrase (A2B2 tetramer) at 12.5 uM using relaxed pBR322 as substrate preincubated for 30 mins followed by enzyme addition by SYBR staining-based agarose gel electrophoresis method; type: protein-complex assay; how it was run: as §2
[7] = Inhibition of N-terminal strep2-tagged AddA (unknown origin) expressed in Escherichia coli BL21 cells transformed with pET28 plasmid by Western blot based pull down assay
How it was run: (§3)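 Pulldown from E. coli SoluBL21 expressing StrepII-tagged AddA and His6-tagged AddB from pET28b+, induced overnight at 16 °C. Lysates were obtained by sonication and incubated with compound-functionalized Sepharose or DMSO-treated, Tris-quenched control beads. Beads were washed three times in lysis buffer and eluted in SDS-PAGE sample buffer. Western blots used anti-His6 and anti-StrepII detection.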

[8] = test system: Staphylococcus aureus subsp. aureus USA300; experiment: Inhibition of AddAB in Staphylococcus aureus USA300 JE2 transformed with pCN34 PrecA-gfp reporter plasmid assessed as inhibition of SOS response by measuring reduction in green fluorescence per cell at 66 uM measured at 15 mins interval for 17 hrs by GFP reporter gene assay; how it was run: as §1
[9] = Inhibition of N-terminal his6-tagged AddB (unknown origin) expressed in Escherichia coli BL21 cells transformed with pET28 plasmid by Western blot based pull down assay; how it was run: as §3
Staphylococcus aureus [10] = experiment: Synergistic antibacterial activity against Staphylococcus aureus USA300 JE2 assessed as ciprofloxacin dose reduction index at 100 uM at 1:1 test compound to ciprofloxacin measured every 30 mins for 17 hrs; type: functional
How it was run: (§4)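 OD600 recorded over 17 h at 37 °C. Exponential-phase growth rate used for dose–response EC50 fitting. Combination index and dose-reduction index calculated by the Chou–Talalay method versus fraction affected.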

Staphylococcus aureus [11] = experiment: Synergistic antibacterial activity against Staphylococcus aureus USA300 JE2 assessed as ciprofloxacin dose reduction index at 100 uM at 1:2 test compound to ciprofloxacin measured every 30 mins for 17 hrs; type: functional; how it was run: as §4
Staphylococcus aureus [12] = experiment: Synergistic antibacterial activity against Staphylococcus aureus USA300 JE2 assessed as dose reduction index at 100 uM at 1:2 test compound to ciprofloxacin measured every 30 mins for 17 hrs; type: functional; how it was run: as §4
Staphylococcus aureus [13] = experiment: Synergistic antibacterial activity against Staphylococcus aureus USA300 JE2 assessed as dose reduction index at 100 uM at 1:1 test compound to ciprofloxacin measured every 30 mins for 17 hrs; type: functional; how it was run: as §4

With `CCn1cc(C(=O)O)c(=O)c2cnc(N3CCN(C(=S)Nc4cc(Cl)cc(Cl)c4)CC3)nc21` the “Ratio EC50” value [1] was over 50 and the “fold change (FC)” value (Staphylococcus aureus [2]) was over 4.
For `O=C(O)c1cn(C2CC2)c2cc(N3CCN(C(=S)Nc4ccc([N+](=O)[O-])cc4)CC3)c(F)cc2c1=O`, the “fold change (FC)” value (Staphylococcus aureus [2]) was 20.
With `O=C(O)c1cn(C2CC2)c2cc(N3CCNCC3)c(F)cc2c1=O` the inhibition (Escherichia coli) was “Active”, the inhibition [3] was “Active” and the inhibition [4] was “Active”.
In the case of `O=C(O)c1cn(C2CC2)c2cc(N3CCN(C(=S)Nc4cccc(Cl)c4)CC3)c(F)cc2c1=O`, the “Ratio EC50” value [1] was 2 - 5 and the “fold change (FC)” value (Staphylococcus aureus [2]) was over 3.
With `O=C(O)c1cn(C2CC2)c2cc(N3CCN(C(=S)Nc4cc(Cl)cc(Cl)c4)CC3)c(F)cc2c1=O` the “Ratio EC50” value [1] was 2 - 5 and the “fold change (FC)” value (Staphylococcus aureus [2]) was over 3.
For `O=C(O)c1cn(C2CC2)c2cc(N3CCN(C(=S)Nc4ccc(C(F)(F)F)cc4)CC3)c(F)cc2c1=O`, the Ratio [5] was 1.2, the inhibition [6] was “inactive” and the inhibition (Escherichia coli) was “inactive”. The “Ratio EC50” value [1] was 2 - 5, the inhibition [7] was “Active” and the inhibition [8] was “Active”. The inhibition [4] was “Active”, the “fold change (FC)” value (Staphylococcus aureus [2]) was over 3 and the inhibition [9] was “Active”. For the same compound, the Activity_index (Staphylococcus aureus [10]) was 2.9.
In the case of `O=C(O)c1cn(C2CC2)c2cc(N3CCN(C(=S)Nc4cccc(C(F)(F)F)c4)CC3)c(F)cc2c1=O`, the “Ratio EC50” value [1] was 2 - 5 and the “fold change (FC)” value (Staphylococcus aureus [2]) was over 3.
For `O=C(O)c1cn(C2CC2)c2cc(N3CCN(C(=S)Nc4cccc([N+](=O)[O-])c4)CC3)c(F)cc2c1=O`, the “fold change (FC)” value (Staphylococcus aureus [2]) was over 4.
With `CCn1cc(C(=O)O)c(=O)c2cnc(N3CCN(C(=S)Nc4cccc(F)c4)CC3)nc21` the “Ratio EC50” value [1] was over 10 and the “fold change (FC)” value (Staphylococcus aureus [2]) was over 4.
In the case of `CCn1cc(C(=O)O)c(=O)c2cnc(N3CCN(C(=S)Nc4cccc(Cl)c4)CC3)nc21`, the Ratio [5] was 1.1, the inhibition [6] was “inactive” and the “Ratio EC50” value [1] was over 10. For the same compound, the Activity_index (Staphylococcus aureus [11]) was 2.2, the “fold change (FC)” value (Staphylococcus aureus [2]) was over 4 and the Activity_index (Staphylococcus aureus [12]) was 2.
For `O=C(O)c1cn(C2CC2)c2cc(N3CCN(C(=S)Nc4cc(C(F)(F)F)cc(C(F)(F)F)c4)CC3)c(F)cc2c1=O`, the “fold change (FC)” value (Staphylococcus aureus [2]) was over 4.
With `CCn1cc(C(=O)O)c(=O)c2cnc(N3CCN(C(=S)Nc4cccc(C(F)(F)F)c4)CC3)nc21` the Ratio [5] was 1.1, the inhibition [6] was “inactive” and the inhibition (Escherichia coli) was “inactive”. The “Ratio EC50” value [1] was over 10, the Activity_index (Staphylococcus aureus [13]) was 2.2 and the “fold change (FC)” value (Staphylococcus aureus [2]) was over 4. For the same compound, the Activity_index (Staphylococcus aureus [10]) was 1.8.
With `CCn1cc(C(=O)O)c(=O)c2cnc(N3CCN(C(=S)Nc4ccc(C(F)(F)F)cc4)CC3)nc21` the “Ratio EC50” value [1] was over 10 and the “fold change (FC)” value (Staphylococcus aureus [2]) was over 4.
With `O=C(O)c1cn(C2CC2)c2cc(N3CCN(C(=O)Nc4ccccc4)CC3)c(F)cc2c1=O` the inhibition [7] was “inactive” and the inhibition [9] was “inactive”.
With `O=C(O)c1cn(C2CC2)c2cc(N3CCN(C(=S)Nc4cccc(F)c4)CC3)c(F)cc2c1=O` the “Ratio EC50” value [1] was 2 - 5 and the “fold change (FC)” value (Staphylococcus aureus [2]) was over 3.
For `CCn1cc(C(=O)O)c(=O)c2cnc(N3CCN(C(=S)Nc4cc(C(F)(F)F)cc(C(F)(F)F)c4)CC3)nc21`, the “Ratio EC50” value [1] was over 10 and the “fold change (FC)” value (Staphylococcus aureus [2]) was over 4.
In the case of `CCn1cc(C(=O)O)c(=O)c2cnc(N3CCN(C(=O)Nc4ccccc4)CC3)nc21`, the Ratio [5] was 1.1, the inhibition [6] was “inactive” and the inhibition (Escherichia coli) was “inactive”. The “fold change (FC)” value (Staphylococcus aureus [2]) was over 4.
